The values below come from ChEMBL document CHEMBL4765373, “Design, synthesis and biological evaluation of rasagiline-clorgyline hybrids as novel dual inhibitors of monoamine oxidase-B and amyloid-β aggregation against Alzheimer's disease” (Eur J Med Chem, 2020).

The structures appear in SMILES notation. Activity calls are given as the source filed them. The calls are words filed in the database; no cut-off is given here. Where only a bound is given, the exact number is not on record here.

As a reminder, the AUC is concentration integrated over time. A word on the inhibition: it is the drop in the measured response relative to a control, in per cent. The term AUC(0-inf) denotes the area under the concentration-time curve extrapolated to infinity. A low value points to low exposure. What is called half-life is the time in which the quantity being followed falls by half. The low end stands for fast loss, the high end for slow loss. The term Tmax denotes the time from dosing to the highest level. As usually defined, the bioavailability is the share of a dose that reaches the circulation, judged against a reference dose that is usually intravenous. Lower therefore signals little systemic uptake. What is called Cmax is the highest concentration seen after dosing. By IC50 is commonly meant the concentration that inhibits the measured activity by half. For orientation: Papp means a coefficient for how fast a substance crosses the barrier.

Series [1] concerns SH-SY5Y. Nature of the series: Neuroprotective activity against 6-OHDA-induced cell death in human SH-SY5Y cells assessed as increase in cell survival at 1.563 to 25 uM incubated for 24 hrs by MTT assay. Format: functional, cell-based. Particulars: dose 1.563-25 µM. In outline: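 SH-SY5Y cells co-incubated with 200 µM 6-OHDA and compound at 1.563, 3.125, 6.25, 12.5 or 25 µM for 24 h. Viability read by MTT assay against a 6-OHDA-only group. Means ± SEM of three independent experiments.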

The nature of series [2]: Clearance in Sprague-Dawley rat at 3 mg/kg, iv by LC-MS/MS analysis. Format: ADME, organism-based. Particulars: in vivo. The procedure, abridged:
(§1)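 Male SD rats (n=3, 220 ± 20 g) dosed 3 mg/kg i.v. or 10 mg/kg by oral gavage. Plasma proteins precipitated with two volumes of 0.5% formic acid/acetonitrile; supernatant quantified by LC-MS/MS.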

The species entered for series [3] is Homo sapiens. Nature of the series: Selectivity index, ratio of IC50 for recombinant human MAOA expressed in baculovirus infected BTI insect cells to IC50 for recombinant human MAOB expressed in baculovirus infected BTI insect cells. In outline:
(§2)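 Recombinant human MAO-A or MAO-B with p-tyramine substrate; H2O2 production detected by Amplex Red. Compounds diluted in DMSO/PBS (final DMSO <0.1%) and incubated with enzyme and substrate 15 min at 37 °C in the dark. Fluorescence read at ex/em 545/590 nm; mean ± SD of three independent experiments.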

The target of series [4] is T1, Amine oxidase [flavin-containing] B (Homo sapiens, UniProt P27338).
T1 sequence (P27338 whole entry): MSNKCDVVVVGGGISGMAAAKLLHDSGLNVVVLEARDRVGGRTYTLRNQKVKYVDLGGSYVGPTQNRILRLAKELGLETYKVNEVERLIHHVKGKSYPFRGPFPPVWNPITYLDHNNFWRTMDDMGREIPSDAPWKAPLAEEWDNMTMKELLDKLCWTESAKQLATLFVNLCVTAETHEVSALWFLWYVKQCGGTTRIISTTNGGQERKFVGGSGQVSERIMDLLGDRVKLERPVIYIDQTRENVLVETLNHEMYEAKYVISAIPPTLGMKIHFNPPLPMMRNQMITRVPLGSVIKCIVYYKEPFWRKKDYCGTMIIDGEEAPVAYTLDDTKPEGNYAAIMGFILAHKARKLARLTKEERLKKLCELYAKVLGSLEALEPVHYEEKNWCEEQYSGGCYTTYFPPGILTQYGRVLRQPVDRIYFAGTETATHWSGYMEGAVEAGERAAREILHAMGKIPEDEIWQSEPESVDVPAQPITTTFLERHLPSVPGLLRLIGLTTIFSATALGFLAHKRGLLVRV
Nature of the series: Competitive inhibition of recombinant human MAOB expressed in baculovirus infected BTI insect cells at 2.5 to 10 nM using varying levels of p-tyramine as substrate by Lineweaver-Burk plot analysis. Particulars: dose 2.5-10 nM. In outline: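 Recombinant hMAO-B initial rates measured with and without inhibitor at 2.5, 5 and 10 nM. p-Tyramine substrate at 0.05, 0.1, 0.5, 1.0, 1.5 and 3.0 mM. H2O2 production read by Amplex Red fluorescence. Mechanism taken from overlaid Lineweaver–Burk reciprocal plots.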

The nature of series [5]: AUC (0 to infinity) in Sprague-Dawley rat at 3 mg/kg, iv by LC-MS/MS analysis. It counts as ADME, organism-based. Set-up: time infinity, route intravenous, dose 3 mg/kg. Conditions: in vivo. In outline:
as §1

The species named for series [6] is Homo sapiens. Nature of the series: Inhibition of self-induced amyloid beta (1 to 42) (unknown origin) peptide aggregation assessed as reduction in number of amyloid beta aggregates by TEM analysis.
A short description of series [7]: AUC (0 to infinity) in Sprague-Dawley rat at 10 mg/kg, po administered via gavage by LC-MS/MS analysis. It counts as ADME, organism-based. More on the design: route oral, time infinity, dose 10 mg/kg. Particulars: in vivo. The procedure, abridged:
as §1

The nature of series [8]: Half life in Sprague-Dawley rat at 3 mg/kg, iv by LC-MS/MS analysis. It counts as ADME, organism-based. Particulars: in vivo. In outline: as §1
A short description of series [9]: Tmax in Sprague-Dawley rat at 10 mg/kg, po administered via gavage by LC-MS/MS analysis. Format: ADME, organism-based. Conditions: in vivo. In outline:
as §1

A short description of series [10]: Oral bioavailability in Sprague-Dawley rat at 10 mg/kg administered via gavage by LC-MS/MS analysis. Format: ADME, organism-based. Conditions: in vivo. In outline:
as §1

Series [11] in a line: Cmax in Sprague-Dawley rat at 3 mg/kg, iv by LC-MS/MS analysis. Format: ADME, organism-based. More on the design: route intravenous, dose 3 mg/kg. Particulars: in vivo. The procedure, abridged: as §1
Series [12] is described as follows: Half life in Sprague-Dawley rat at 10 mg/kg, po administered via gavage by LC-MS/MS analysis. Conditions: in vivo. Format: ADME, organism-based. In outline:
as §1

Another series concerns the target T2, MAO-A (Homo sapiens, UniProt P21397).
T2 sequence (P21397 whole entry): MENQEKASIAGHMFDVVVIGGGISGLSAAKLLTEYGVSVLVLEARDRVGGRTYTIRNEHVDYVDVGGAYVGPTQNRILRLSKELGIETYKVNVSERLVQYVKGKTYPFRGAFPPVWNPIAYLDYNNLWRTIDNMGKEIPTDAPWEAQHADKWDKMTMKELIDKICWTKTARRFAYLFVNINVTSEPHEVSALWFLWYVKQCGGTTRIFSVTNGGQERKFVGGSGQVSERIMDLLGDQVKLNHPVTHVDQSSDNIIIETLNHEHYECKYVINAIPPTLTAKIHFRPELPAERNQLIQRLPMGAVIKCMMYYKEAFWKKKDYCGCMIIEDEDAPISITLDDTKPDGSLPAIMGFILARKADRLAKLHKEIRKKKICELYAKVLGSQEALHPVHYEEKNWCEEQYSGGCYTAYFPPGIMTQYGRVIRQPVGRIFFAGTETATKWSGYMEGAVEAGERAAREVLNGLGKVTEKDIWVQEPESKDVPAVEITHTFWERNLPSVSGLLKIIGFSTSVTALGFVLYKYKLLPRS
The series is described as follows: Inhibition of recombinant human MAOA expressed in baculovirus infected BTI insect cells at 100 uM using p-tyramine as substrate measured after 15 mins by Amplex red reagent based fluorescence assay relative to control. Particulars: probe p-tyramine. In outline: as §2

Series [13] deals with T1, Amine oxidase [flavin-containing] B. Nature of the series: biochemical. Format: cell-based, BTI.
The species named for series [14] is Homo sapiens. Nature of the series: Inhibition of self-induced amyloid beta (1 to 42) (unknown origin) peptide aggregation at 25 uM measured after 48 hrs by thioflavin-T fluorescence assay relative to control.
The nature of a further series: in vitro. Particulars: PAMPA, pH 7.4.
A short description of series [15]: Cmax in Sprague-Dawley rat at 10 mg/kg, po administered via gavage by LC-MS/MS analysis. Particulars: in vivo. Format: ADME, organism-based. More on the design: route oral, dose 10 mg/kg. The procedure, abridged: as §1
The subject of series [16] is SH-SY5Y. Nature of the series: Cytotoxicity against human SH-SY5Y cells assessed as reduction in cell viability at 25 uM after 24 hrs by MTT assay. Format: cell-based. In outline: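 SH-SY5Y cells grown in DMEM with FBS, penicillin/streptomycin, 5% CO2, 37 °C. Seeded at 10,000 cells/well and exposed to compound (6.25–100 µM) for 24 h at 37 °C. MTT added for 4 h, formazan dissolved in DMSO, absorbance read at 570 nm (reference 630 nm). Mean ± SD of three independent experiments.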
On the technique in general: Formazan colour is commonly taken as a measure of viable cells.

Take `C#CCN(C)CCCCCOc1ccc2c(c1)OCCC2=O`: the outcome with SH-SY5Y [1] was Active. For the same molecule, the CL in [2] came to 55.5 mL/min/kg. In addition, the Ratio IC50 in the series listed under Homo sapiens [3] is > 2.5 10^4No_unit. The “inhibition (INH)” value in series [4] is “Active”. The molecule further yielded an AUC in [5] of 247.74 ng·h/mL. Also, the inhibition entry in the series filed under Homo sapiens [6] is “Active”. In series [7], the AUC(0-inf) amounted to 268 ng·h/mL. Moreover, the half-life is 1.02 h in [8] and 1.33 h in series [12]. Also, in [9], the Tmax amounted to 0.3 h. The molecule also showed a bioavailability in [10] of 36.1%. The results for the Cmax in series [11] and in series [15] were 639 ng/mL and 142 ng/mL, respectively. The inhibition at 0.25 h, 100 µM on MAO-A came out at 6.04%. Also, in [13], inhibition was half-maximal at 4 nM (IC50). In the series filed under Homo sapiens [14], the inhibition came to 40.8%. In addition, the apparent permeability coefficient (Papp) at 16 h in the series “in vitro” was 10.2 ×10⁻⁶ cm/s. Further, the Activity result in the series on SH-SY5Y [16] is listed as “Non-Toxic”.
